Results published in ChEMBL document CHEMBL4715738, “In Vitro Antibacterial Activity of Curcumin-Polymyxin B Combinations against Multidrug-Resistant Bacteria Associated with Traumatic Wound Infections” (J Nat Prod, 2016).
The source made the active and inactive calls.

Key:
Staphylococcus aureus [1] = assay: Antibacterial activity against methicillin-resistant Staphylococcus aureus NCTC 12493 assessed as reduction in bacterial growth incubated for 24 hrs in presence of curcumin; assay type: functional
Pseudomonas aeruginosa [2] = assay: Antibacterial activity against Pseudomonas aeruginosa PA30 harboring VIM-2 assessed as reduction in bacterial growth incubated for 24 hrs in presence of curcumin; assay type: functional
[3] = system: Stenotrophomonas maltophilia; assay: Antibacterial activity against Stenotrophomonas maltophilia SMS01 assessed as reduction in bacterial growth incubated for 24 hrs in presence of curcumin; assay type: functional
[4] = system: Stenotrophomonas maltophilia; assay: Antibacterial activity against Stenotrophomonas maltophilia SMB07 assessed as reduction in bacterial growth incubated for 24 hrs in presence of curcumin; assay type: functional
Staphylococcus aureus [5] = assay: Synergistic antibacterial activity against Staphylococcus aureus ATCC 25923 assessed as fractional inhibitory concentration index measured after 24 hrs in presence of curcumin by checkerboard assay; assay type: functional
Method in brief: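 FICI was derived from checkerboard MICs. Synergy was defined as FICI ≤ 0.5 and additive as FICI > 0.5−4.0. Where an MIC was not reached, the dilution above the maximum dose was used in the FICI calculation. Experiments were run in triplicate and reported as means.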

Streptococcus pyogenes [6] = assay: Synergistic antibacterial activity against Streptococcus pyogenes SPY1 assessed as fractional inhibitory concentration index measured after 24 hrs in presence of curcumin by checkerboard assay; assay type: functional
Method in brief: (§1)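 FICI calculated from combination MICs; ≤0.5 taken as synergy and >0.5–4.0 as additive. Where an MIC was not reached, the dilution above the highest concentration tested was used in the calculation. Run in triplicate and reported as means.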

Streptococcus pyogenes [7] = assay: Synergistic antibacterial activity against Streptococcus pyogenes SPY2 assessed as fractional inhibitory concentration index measured after 24 hrs in presence of curcumin by checkerboard assay; assay type: functional; method in brief: as §1
[8] = system: Stenotrophomonas maltophilia; assay: Synergistic antibacterial activity against Stenotrophomonas maltophilia NCTC 10258 assessed as fractional inhibitory concentration index measured after 24 hrs in presence of curcumin by checkerboard assay; assay type: functional; method in brief: as §1
Acinetobacter baumannii [9] = assay: Antibacterial activity against Acinetobacter baumannii NCTC 19606 assessed as log reduction in colony forming units at MIC measured after 6 hrs by time kill assay; assay type: functional
Method in brief: (§2)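 Time-kill in Mueller-Hinton 2 broth. Inoculum was a 1/1000 dilution of a 16 h overnight culture, about 10^6 CFU/mL, 10 mL per tube. Arms were each agent alone at ×1 MIC, or the combination at ×1 MIC plus ×0.5 MIC partner. Incubated at 37 °C with continuous agitation for 24 h. Samples taken at 0, 2, 4, 6 and 24 h, serially diluted and plated on IsoSensitest agar for CFU counts.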

[10] = system: Stenotrophomonas maltophilia; assay: Antibacterial activity against Stenotrophomonas maltophilia NCTC 10258 assessed as reduction in colony formation at MIC measured after 24 hrs by time kill assay; assay type: functional, organism-based; method in brief: as §2
Enterococcus faecium = assay: Antibacterial activity against vancomycin-resistant Enterococcus faecium OEF65 assessed as reduction in bacterial growth incubated for 24 hrs in presence of polymyxin B; assay type: functional
Staphylococcus aureus [11] = assay: Antibacterial activity against methicillin-resistant Staphylococcus aureus NCTC 12493 assessed as reduction in bacterial growth incubated for 24 hrs in presence of polymyxin B; assay type: functional
Streptococcus pyogenes [12] = assay: Antibacterial activity against Streptococcus pyogenes SPY1 assessed as reduction in bacterial growth incubated for 24 hrs in presence of polymyxin B; assay type: functional
Escherichia coli [13] = assay: Antibacterial activity against Escherichia coli NCTC 12241 assessed as reduction in bacterial growth incubated for 24 hrs in presence of polymyxin B; assay type: functional
Acinetobacter baumannii [14] = assay: Antibacterial activity against Acinetobacter baumannii AB12 harboring OXA-23 assessed as reduction in bacterial growth incubated for 24 hrs in presence of polymyxin B; assay type: functional
Acinetobacter baumannii [15] = assay: Antibacterial activity against Acinetobacter baumannii AB14 harboring OXA-23 clone 1 assessed as reduction in bacterial growth incubated for 24 hrs in presence of polymyxin B; assay type: functional
Pseudomonas aeruginosa [16] = assay: Antibacterial activity against Pseudomonas aeruginosa PAO1 assessed as reduction in bacterial growth incubated for 24 hrs in presence of polymyxin B; assay type: functional
Pseudomonas aeruginosa [17] = assay: Antibacterial activity against Pseudomonas aeruginosa PA30 harboring VIM-2 assessed as reduction in bacterial growth incubated for 24 hrs in presence of polymyxin B; assay type: functional
Pseudomonas aeruginosa [18] = assay: Antibacterial activity against Pseudomonas aeruginosa ATCC 27853 assessed as reduction in bacterial growth incubated for 24 hrs in presence of polymyxin B; assay type: functional
[19] = system: Stenotrophomonas maltophilia; assay: Antibacterial activity against Stenotrophomonas maltophilia NCTC 10258 assessed as reduction in bacterial growth incubated for 24 hrs in presence of polymyxin B; assay type: functional
Pseudomonas aeruginosa [20] = assay: Antibacterial activity against Pseudomonas aeruginosa ATCC 27853 assessed as log reduction in colony forming units at 0.5 fold MIC measured after 24 hrs by time kill assay; assay type: functional; conditions: in the assay text read “1 fold MIC” for “0.5 fold MIC”; method in brief: as §2
Pseudomonas aeruginosa [21] = assay: Bactericidal activity against Pseudomonas aeruginosa ATCC 27853 assessed as log reduction in colony forming units at 0.5 fold MIC measured after 24 hrs in presence of polymyxin B at MIC by time kill assay; assay type: functional; method in brief: as §2
Acinetobacter baumannii [22] = assay: Bactericidal activity against Acinetobacter baumannii NCTC 19606 assessed as bacterial cell death at 0.5 fold MIC measured after 4 to 6 hrs in presence of polymyxin B at MIC by time kill assay relative to control; assay type: functional; conditions: time 4-6 hrs
Method in brief: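 Time-kill in 10 mL Mueller-Hinton 2 broth, 37 °C with continuous agitation, 24 h. Inoculum was a 1/1000 dilution of a 16 h overnight culture, about 10^6 CFU/mL. Single agents at 1× MIC; combination at 1× MIC polymyxin B plus 0.5× MIC curcumin. Samples at 0, 2, 4, 6 and 24 h were serially diluted and plated on IsoSensitest agar for CFU/mL.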

HaCaT = assay: Cytotoxicity against human HaCaT cells at 43.4 uM measured after 4 hrs in presence of 1.5 uM polymyxin B by CyTox 96 nonradioactive assay relative to control; assay type: cell-based
Acinetobacter baumannii [23] = assay: Antibacterial activity against Acinetobacter baumannii ATCC 19606 assessed as reduction in bacterial colony formation at 0.5 fold MIC measured after 24 hrs by time kill assay; assay type: functional, organism-based; conditions: ATCC 19606 = CIP 70.34 = JCM 6841; method in brief: as §2
Staphylococcus aureus [24] = assay: Potentiation of polymyxin B-induced antibacterial activity against Staphylococcus aureus ATCC 25923 assessed as fold reduction in polymyxin B MIC measured after 24 hrs in presence of polymyxin B by checkerboard assay; assay type: functional
Escherichia coli [25] = assay: Potentiation of polymyxin B-induced antibacterial activity against Escherichia coli EC2 harboring CTX-M-15 assessed as fold reduction in polymyxin B MIC measured after 24 hrs […] checkerboard assay; assay type: functional
Method in brief: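 Combination MICs from the checkerboard used for FICI calculation. Where no MIC was reached, the dilution above the top dose was used in the FICI. Run in triplicate; mean values reported.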

Pseudomonas aeruginosa [26] = assay: Potentiation of polymyxin B-induced antibacterial activity against Pseudomonas aeruginosa PAO1 assessed as fold reduction in polymyxin B MIC measured after 24 hrs in presence of polymyxin B by checkerboard assay; assay type: functional
[27] = system: Stenotrophomonas maltophilia; assay: Potentiation of polymyxin B-induced antibacterial activity against Stenotrophomonas maltophilia SMB07 assessed as fold reduction in polymyxin B MIC measured after 24 hrs in presence of polymyxin B by checkerboard assay; assay type: functional
[28] = system: Stenotrophomonas maltophilia; assay: Potentiation of polymyxin B-induced antibacterial activity against Stenotrophomonas maltophilia NCTC 10258 assessed as fold reduction in polymyxin B MIC measured after 24 hrs in presence of polymyxin B by checkerboard assay; assay type: functional

CC[C@H](C)CCCCC(=O)N[C@@H](CCN)C(=O)N[C@H](C(=O)N[C@@H](CCN)C(=O)N[C@H]1CCNC(=O)[C@H]([C@@H](C)O)NC(=O)[C@H](CCN)NC(=O)[C@H](CCN)NC(=O)[C@H](CC(C)C)NC(=O)[C@@H](Cc2ccccc2)NC(=O)[C@H](CCN)NC1=O)[C@@H](C)O.O=S(=O)(O)O
MIC (Staphylococcus aureus [1]): 0.79 µM
MIC (Pseudomonas aeruginosa [2]): 0.19 µM
MIC [3]: 0.024 µM
MIC [4]: 0.0313 µM
fractional inhibitory concentration index (FICI) (Staphylococcus aureus [5]): 0.156
fractional inhibitory concentration index (FICI) (Streptococcus pyogenes [6]): 0.094
fractional inhibitory concentration index (FICI) (Streptococcus pyogenes [7]): 0.188
fractional inhibitory concentration index (FICI) [8]: 0.012
Activity (Acinetobacter baumannii [9]): 2 log10CFU/ml
Activity [10]: inactive

COc1cc(/C=C/C(=O)CC(=O)/C=C/c2ccc(O)c(OC)c2)ccc1O [CURCUMIN]
MIC (Enterococcus faecium): 43 µM
MIC (Staphylococcus aureus [11]): 43 µM
MIC (Streptococcus pyogenes [12]): 43 µM
MIC (Escherichia coli [13]): 43 µM
MIC (Acinetobacter baumannii [14]): 87 µM
MIC (Acinetobacter baumannii [15]): 174 µM
MIC (Pseudomonas aeruginosa [16]): 43 µM
MIC (Pseudomonas aeruginosa [17]): 174 µM
MIC (Pseudomonas aeruginosa [18]): 174 µM
MIC [19]: 22 µM
Activity (Pseudomonas aeruginosa [20]): 2 log10CFU/ml
Activity (Pseudomonas aeruginosa [21]): >3 log10CFU/ml
Activity (Acinetobacter baumannii [22]): 100%
Activity (HaCaT): 22%
Activity (Acinetobacter baumannii [23]): inactive
fold change (FC) (Staphylococcus aureus [24]): 3
fold change (FC) (Escherichia coli [25]): 3
fold change (FC) (Pseudomonas aeruginosa [26]): 3
fold change (FC) [27]: 3
fold change (FC) [28]: 3
